Assay outcomes from PubChem.
In the library only some 2.7% were active in any assay of this set; here they are far more common.
E-sel inducer: E-selectin induction in HUVECs, primary screen, imaging, HUVEC, immunofluorescence imaging, single point; activation, % at 7.58 µM; P16581; hit rate 0.37% among 260,000; normalized: neutral wells 0, TNF-alpha wells 100;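 active means mean E-selectin-positive cell signal at least 10% of the positive control, reached in at least 60% of replicates, without over 20% cell loss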
Target sequence (P16581 whole entry, looked up): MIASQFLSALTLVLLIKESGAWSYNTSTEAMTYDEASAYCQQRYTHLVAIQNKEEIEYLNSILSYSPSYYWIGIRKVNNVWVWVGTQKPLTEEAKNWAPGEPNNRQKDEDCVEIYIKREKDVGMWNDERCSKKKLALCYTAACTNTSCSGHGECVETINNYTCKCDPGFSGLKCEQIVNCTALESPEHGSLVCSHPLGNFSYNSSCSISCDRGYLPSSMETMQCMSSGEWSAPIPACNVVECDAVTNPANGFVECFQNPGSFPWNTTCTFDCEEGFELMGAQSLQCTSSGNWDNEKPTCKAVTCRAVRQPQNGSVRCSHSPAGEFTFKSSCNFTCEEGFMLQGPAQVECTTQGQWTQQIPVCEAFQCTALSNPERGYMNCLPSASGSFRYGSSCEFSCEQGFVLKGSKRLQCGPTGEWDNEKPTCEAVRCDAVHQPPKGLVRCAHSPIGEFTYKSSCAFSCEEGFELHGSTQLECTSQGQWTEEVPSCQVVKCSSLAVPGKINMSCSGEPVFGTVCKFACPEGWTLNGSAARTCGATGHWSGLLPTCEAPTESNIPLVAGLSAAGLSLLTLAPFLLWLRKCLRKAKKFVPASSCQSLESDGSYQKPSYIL
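Test system – human umbilical vein endothelial cells (HUVEC), E-selectin induction · Input – 3,000 HUVEC seeded per well · Buffer or medium – EGM-2, gelatin · Compound dosing – single-point compound dose · Detection – immunofluorescence imaging · Measure – percent E-selectin-positive cells · Controls – TNF-alpha high, DMSO low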
CFTR F508del cor: F508del CFTR correction, initial screen, CFBE line, single point. CFBE cells, YFP halide quenching; stimulated with forskolin plus potentiator P3; % fluorescence drop versus neutral controls. activity (quench increase), % at 7.58 µM. hit rate 0.36% among 350,000;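 active means mean added fluorescence quench of at least 8% versus neutral control, with both replicates also reaching 8%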;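 further: cells transiently co-express mutant CFTR-F508del with the halide-sensitive YFP; corrector assay measuring rescue of mutant channel to the surface after 24 h compound exposure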
FGF22 binding: binders of human FGF22 protein, primary screen, FGF22 synaptogenesis inhibitor project, biophysical, thermal shift, single point | Fibroblast growth factor 22 (Homo sapiens), Q9HCT0 | recombinant FGF22 thermal shift, SYPRO orange fluorescence; percent of sucrose octasulfate shift, DMSO zero | activity (Tm shift, normalised), % at 9.99 µM | AID 651658, 2012 | hit rate 1.5% among 340,000;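 active means mean Tm shift, scaled 0 neutral to 100 positive control, at about 1.3% or above, every replicate too, limit read from the data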
Target sequence (Q9HCT0 whole entry, looked up): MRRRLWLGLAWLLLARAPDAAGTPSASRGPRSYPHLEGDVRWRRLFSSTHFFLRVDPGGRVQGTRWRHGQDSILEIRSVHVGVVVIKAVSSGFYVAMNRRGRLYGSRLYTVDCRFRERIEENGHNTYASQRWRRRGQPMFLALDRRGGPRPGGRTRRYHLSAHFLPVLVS
S100A4 MyoIIA: inhibitors of S100A4-myosin IIA peptide binding, primary screen, biochemical, fluorescence polarization, TAMRA-MyoIIA peptide; Protein S100-A4 (Homo sapiens), P26447; inhibition, % at 10.7 µM; hit rate 0.14% among 360,000; AID 652163, 2013;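 active means mean inhibition of at least 70% across replicates, with every replicate also reaching that level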
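Test system: S100A4 monomer protein. Medium: HEPES buffer with Ca2+, pH 7.2. Reagent: fluorescent myosin IIA peptide, 5 nM. Compound dosing: single-point compound testing. Timing: 5 min between mix addition and reading. Benchmarks: DMSO neutral and TFP positive wells.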
HIV Env fusion: inhibitors of HIV-1 Env-driven cell-cell fusion, primary screen, HeLa-JRFL effector, CEM21 target cells, luciferase; inhibition, % at 12.3 µM; hit rate 1.1% among 360,000;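 active means mean replicate inhibition score of at least 50 and every replicate individually at or above 50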
Of the large screens only hits and unclear results are named; the others gave an inactive call; [ ] = remark or other dose.

CCOC(=O)C(=O)C1=C(N2CCOCC2)/C(=C\c2cccc([N+](=O)[O-])c2)CC1	none (no result: E-sel inducer)
CN1C(=O)c2cc(NC(=O)c3ccccc3F)ccc2OC[C@H]2O[C@H](CC(=O)NCc3ccc4c(c3)OCO4)CC[C@H]21	none
CCOC(=O)c1c(NC(=O)COC(=O)c2nc(Cl)ccc2Cl)sc2c1CCC2	E-sel inducer 137.2 (no result: CFTR F508del cor)
CCOC(=O)C(=O)C1=CN(Cc2ccccc2)C=C(C#N)C1	E-sel inducer 52
CN1[C@H](C(=O)Nc2nccs2)[C@@H](CO)[C@@H]2Cn3c(ccc(/C=C/c4ccccc4)c3=O)[C@@H]21	none (no result: HIV Env fusion)
CO[C@@H]1CN(C)C(=O)c2ccc(NC(=O)Nc3cccc(F)c3)cc2OC[C@@H](C)N(C(C)=O)C[C@@H]1C	none
Cc1ccsc1/C=N/NC(=O)c1cccnc1	none
O=C(N/N=C/c1cc(Br)cc(Cl)c1O)c1ccc2c(c1)OCO2	CFTR F508del cor 11.7 (no result: E-sel inducer)
Cc1ccc(S(=O)(=O)N(C)C[C@H]2Oc3ccc(NC(=O)Nc4cccc5ccccc45)cc3C(=O)N([C@H](C)CO)C[C@@H]2C)cc1	HIV Env fusion 66[16.7 µM] (no result: FGF22 binding, S100A4 MyoIIA)
O=C(CC1CC1)Nc1ccc2c(c1)[C@H]1C[C@@H](CC(=O)N3CCCCC3)O[C@H](CO)[C@H]1O2	none
Oc1ccc(/C=N/NC(=S)Nc2cccnc2)cc1	FGF22 binding 1.5
O=C(NC1CCCC1)[C@H]1[C@H](CO)[C@H]2Cn3c(ccc(-c4cccc(F)c4)c3=O)[C@@H]1N2	none (no result: FGF22 binding, S100A4 MyoIIA, HIV Env fusion)
COc1cccc(N2CCN(C(=O)c3ccc(CS(=O)c4ccc(C)cc4)o3)CC2)c1 (stereo not given)	CFTR F508del cor 9.6 (no result: E-sel inducer)
CO[C@@H]1CN(C)C(=O)c2ccc(NC(=O)C3CC3)cc2OC[C@@H](C)N(CC2CCCC2)C[C@@H]1C	none (no result: HIV Env fusion)
Cc1noc(C)c1S(=O)(=O)Nc1ccc2c(c1)C(=O)N([C@@H](C)CO)C[C@@H](C)[C@H](CN(C)Cc1ccc(C(=O)O)cc1)OCCCC[C@@H](C)O2	none
CC(C)(C)[S@@](=O)N1Cc2cc(C(=O)N3CCCCC3)nc(-c3cccc(Br)c3)c2[C@H]1CCO	none (no result: FGF22 binding, HIV Env fusion)
C[C@@H]1CCCCO[C@@H](CN(C)Cc2ccncc2)[C@H](C)CN([C@H](C)CO)C(=O)c2cc(NC(=O)Nc3ccccc3)ccc2O1	none (no result: FGF22 binding)
O=C(NCCc1ccccc1)c1ccc2c(c1)OCCCO2	none
Cc1cccc(CC(=O)c2c[nH]c3ccccc23)c1	E-sel inducer 74.6
CCOn1c(=O)c(-c2cccc([N+](=O)[O-])c2)[n+]([O-])c2ccccc21	FGF22 binding 44 (no result: E-sel inducer)
COc1ccc(CN(C)C[C@@H]2Oc3ccc(NS(=O)(=O)c4cn(C)cn4)cc3C(=O)N([C@H](C)CO)C[C@@H]2C)cc1	none (no result: HIV Env fusion)
CN(C)/C=C1\C(=O)N(c2ccc(Cl)c(Cl)c2)CS1(=O)=O	FGF22 binding 43 (no result: E-sel inducer)
COc1ccc(CCC(C)NCc2cc(OC)cc(OC)c2)cc1 (stereo not given)	HIV Env fusion 71
CCCN(C)C[C@H]1Oc2ncc(-c3cccnc3)cc2C(=O)N([C@@H](C)CO)C[C@H]1C	none
Cc1n(N)c2ccccc2[n+]1CC(=O)c1ccccc1	FGF22 binding 43
C=CCNC(=O)[C@H]1[C@@H]2C(=O)O[C@@H](c3ccccc3)[C@@H](c3ccccc3)N2[C@@H](c2ccccc2OCCO)[C@]12C(=O)Nc1ccc(C#CC3(O)CCCCCC3)cc12	FGF22 binding 33.5 (no result: E-sel inducer)
O=C(NN=Cc1ccc([N+](=O)[O-])cc1)c1ccncc1	FGF22 binding 44
O=C(COc1cccc(Br)c1)N/N=C/C(=O)c1ccccc1	FGF22 binding 42.9 (no result: E-sel inducer)
Cc1ccc(NC(=O)COC(=O)Cn2cnc3c2c(=O)n(C)c(=O)n3C)cc1Cl	none
C[C@H]1CN([C@@H](C)CO)C(=O)Cc2cc(NC(=O)CCCCCC(=O)Nc3ccccc3N)ccc2O[C@@H]1CN(C)C(=O)Nc1ccc(F)cc1	none (no result: HIV Env fusion)
O=C(/C=C/c1cccc([N+](=O)[O-])c1)Nc1cccc(NC(=O)c2cccs2)c1	FGF22 binding 1.7 (no result: E-sel inducer)
COc1ccccc1-c1ccc2n(c1=O)C[C@H]1[C@H](CO)[C@@H](C(=O)NC3CCC3)N(C(=O)NC(C)C)[C@@H]21	none (no result: HIV Env fusion)
CCCNC(=O)C[C@@H]1CC[C@H]2[C@H](COc3ccc(NC(=O)NCCC)cc3C(=O)N2C)O1	none (no result: FGF22 binding, HIV Env fusion)
COc1cc2c(cc1OC)C(=O)N1[C@H]3c4ccccc4OC[C@@H]3[C@H](c3ccccc3)[C@]1(C)C(=O)N2	HIV Env fusion 66
N#C[C@@H]1[C@@H](c2ccc(-c3ccc(F)cc3)cc2)[C@@H](CO)N1S(=O)(=O)Cc1ccccc1	none
O=C(COC(=O)c1cccnc1Cl)c1ccc(Cl)cc1Cl	none (no result: E-sel inducer, CFTR F508del cor, FGF22 binding, S100A4 MyoIIA)
COc1ccc(S(=O)(=O)Nc2ccc3c(c2)C(=O)N([C@@H](C)CO)C[C@@H](C)[C@H](CN(C)S(=O)(=O)c2ccc(OC)cc2)OCCCC[C@H](C)O3)cc1	none (no result: S100A4 MyoIIA)
CN(c1ccccc1)S(=O)(=O)c1cccc(NC(=O)CSc2nccc(=O)[nH]2)c1	FGF22 binding 43
COCCNC(=S)N(C)[C@H]1C[C@H]2c3[nH]c4cccc(-c5ccccc5)c4c3CCN2C(=O)[C@H]1[C@H](C)O	HIV Env fusion 58.7
C[C@@H]1CCCCO[C@H](CN(C)C)[C@@H](C)CN([C@@H](C)CO)C(=O)c2cc(NC(=O)Nc3ccc4c(c3)OCO4)ccc2O1	none
Cc1[nH][nH]c(=O)c1C(c1ccc(-c2ccc(C(=O)O)cc2)o1)c1c(C)[nH][nH]c1=O	none
Fc1ccccc1COc1ccc2ccccc2c1CNc1nn[nH]n1	FGF22 binding 43 (no result: E-sel inducer)
CCc1ccccc1NC(=O)Nc1cccs1	none (no result: E-sel inducer)
CCCOc1ccc(/C=N/Nc2cc(N3CCOCC3)ncn2)c(O)c1	HIV Env fusion 67
COc1ccccc1C(=O)Nc1ccc(-c2nnn(CC(=O)N3CCOCC3)n2)cc1	FGF22 binding 43.8 (no result: E-sel inducer)
CCCCc1nn(-c2cc(Cl)ccc2OC)c2c1C(=O)CC(C)(C)C2	HIV Env fusion 57.4
COc1ccc(S(=O)(=O)Nc2ccc3c(c2)C(=O)N([C@@H](C)CO)C[C@@H](C)[C@@H](CN(C)C(=O)Nc2cccc4ccccc24)O3)cc1	E-sel inducer 53 (no result: HIV Env fusion)
CCCNC(=O)C[C@H]1C[C@H]2c3cc(NC(=O)Cc4ccncc4)ccc3O[C@H]2[C@H](CO)O1	HIV Env fusion 88[16.7 µM] (no result: S100A4 MyoIIA)
COc1ccc(NC(=O)N(C)C[C@@H]2OCCCC[C@H](C)Oc3ccc(NS(=O)(=O)c4c(C)noc4C)cc3C(=O)N([C@@H](C)CO)C[C@H]2C)cc1	none (no result: FGF22 binding, HIV Env fusion)
Cc1ccc(S(=O)(=O)Nc2cccc3c2O[C@@H](CN(C)Cc2ccc(Cl)c(Cl)c2)[C@@H](C)CN([C@H](C)CO)C3=O)cc1	HIV Env fusion 87[16.7 µM] (no result: FGF22 binding, S100A4 MyoIIA)
C[C@@H]1CCCCO[C@@H](CN(C)S(=O)(=O)c2ccccc2)[C@H](C)CN([C@@H](C)CO)C(=O)c2cc(NC(=O)Nc3cccc4ccccc34)ccc2O1	none (no result: E-sel inducer)
O=C(COC(=O)c1ccc(O)cc1)NCC1CCCO1 (stereo not given)	FGF22 binding 43
